According to ChEMBL document CHEMBL2176998, “Regulation of the Escherichia coli AtoSC two component system by synthetic biologically active 5;7;8-trimethyl-1;4-benzoxazine analogues” (Bioorg Med Chem, 2011):
Active and inactive are the calls of the source. The rule behind the calls is not given here.

What was measured:
[1] = Induction of purified His6-tagged cytosolic AtoS autophosphorylation preincubated at 1 mM for 15 mins before […] addition after 30 mins by autoradiography
How it was run: (§1)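 Purified His6-tagged cytoAtoS (7 µM) was preincubated 15 min at room temperature with compound at 1 mM final in 50 mM Tris-HCl pH 7.6, 10 mM MgCl2, 100 mM KCl, 1 mM DTT, 10 mM NaF. Reactions were stopped with SDS loading buffer, resolved on 12% SDS–PAGE and autoradiographed.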

[2] = system: Escherichia coli; assay: Induction of atoDAEB transcription in Escherichia coli K-12 BW25113 at 1 mM by beta-galactosidase reporter assay; type: functional, organism-based
How it was run: (§2)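 BW25113 carrying pCPG5 (atoA-lacZ, atoDAEB promoter) grown at 37 °C in supplemented M9 minimal medium with 1 mM compound. Overnight cultures were diluted 1:15 and grown to OD600 0.4–0.7. Cells were washed twice in M9, then β-galactosidase activity was read. Plasmid pMLB1034 served as negative control.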

[3] = system: Escherichia coli; assay: Induction of atoC transcription in Escherichia coli K-12 BW25113 at 1 mM by beta-galactosidase reporter assay; type: functional, organism-based
How it was run: (§3)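 BW25113 carrying pCPG6 (atoC-lacZ) grown at 37 °C with vigorous shaking in supplemented M9 minimal medium with ampicillin 100 µg/mL. Overnight cultures were diluted 1:15 into medium containing compound at 1 mM, or at 0, 0.25, 0.5, 1.0, 2.5 and 5 mM. Cells were grown to OD600 0.4–0.7, then harvested, washed twice in M9, and assayed for β-galactosidase. The pMLB1034 vector strain served as negative control. Two independent experiments, two clones each.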

[4] = system: Escherichia coli; assay: Repression of atoDAEB transcription in Escherichia coli K-12 BW25113 at 1 mM by beta-galactosidase reporter assay; type: functional, organism-based; how it was run: as §2
[5] = system: Escherichia coli; assay: Repression of atoC transcription in Escherichia coli K-12 BW25113 at 1 mM by beta-galactosidase reporter assay; type: functional, organism-based; how it was run: as §3
[6] = system: Nucleic Acid; assay: Activation of atoDAEB promoter activity in Escherichia coli K-12 BW25113 harboring plasmid containing atoA-lacz at 0.1 to 2.5 mM by beta-galactosidase reporter assay in presence of 2.5 mM acetoacetate; type: nucleic-acid assay
How it was run: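 BW25113/pCPG5 (atoA-lacZ) grown in modified M9 mineral medium with no acetoacetate or with 2.5 or 10 mM acetoacetate. Compound was added at 0.1, 0.5, 1.0 or 2.5 mM after 1:15 dilution of overnight cultures. Cells were grown to OD600 0.4–0.7, washed twice in M9 and assayed for β-galactosidase.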

[7] = Stimulation of recombinant purified His6-tagged cytosolic AtoS oligomers assessed as reduction in dimeric form at 1 mM using glutaraldehyde by SDS-PAGE analysis
How it was run: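 It was then cross-linked 30 min at 25 °C with 0.1% glutaraldehyde. The reaction was stopped with 2× SDS loading buffer and boiling, run on 8.5% SDS–PAGE and immunoblotted with anti-His (1:500).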

[8] = Induction of purified His6-tagged cytosolic AtoS kinase activity preincubated at 1 mM for 15 mins before […] addition after 30 mins by autoradiography; how it was run: as §1
[9] = system: Escherichia coli; assay: Reduction in AtoS protein level in Escherichia coli K-12 BW25113 grown to OD600 0.5 to 0.6 at 2.5 mM by immunoblot method; type: functional, organism-based
How it was run: (§4)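 BW25113 carrying pUC-Az (atoS, atoC) grown in supplemented M9 with compound at 1.0 or 2.5 mM, added at the start of growth. Cultures were harvested at OD600 0.5–0.6. Whole-cell extracts in SDS loading buffer (15 µL) were boiled and run on SDS–PAGE, then immunoblotted with affinity-purified rabbit polyclonal anti-AtoC or anti-AtoS. BW28878, lacking AtoS/AtoC, was the negative control.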

[10] = system: Escherichia coli; assay: Increase in AtoC protein level in Escherichia coli K-12 BW25113 grown to OD600 0.5 to 0.6 at 1 to 2.5 mM by immunoblot method; type: functional, organism-based; how it was run: as §4
[11] = system: Nucleic Acid; assay: Effect on atoDAEB promoter activity in Escherichia coli K-12 BW25113 at 1 to 2.5 mM by beta-galactosidase reporter assay; type: nucleic-acid assay
How it was run: (§5)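 BW25113 carrying pCPG4 (atoS-lacZ) or pCPG5 (atoA-lacZ), in supplemented M9 at 37 °C. Overnight cultures were diluted 1:15 into medium with compound at 1.0 or 2.5 mM and grown to OD600 0.4–0.7. Cells were harvested, washed twice in M9 and assayed for β-galactosidase. The pMLB1034 strain served as negative control.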

[12] = system: Escherichia coli; assay: Induction of atoC transcription in Escherichia coli K-12 BW25113 by beta-galactosidase reporter assay; type: functional, organism-based; how it was run: as §3
[13] = system: Escherichia coli; assay: Increase in DnaK protein level in Escherichia coli K-12 BW25113 by Western blot method; type: functional, organism-based
[14] = system: Escherichia coli; assay: Reduction in AtoS protein level in Escherichia coli K-12 BW25113 at 1 to 5 mM by immunoblot method; type: functional, organism-based
How it was run: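 BW25113/pUC-Az grown in supplemented M9 with various compound concentrations. Half of each dose was added at OD600 0.2 and half at 0.4, and growth continued to OD600 0.9. Total extracts (15 µL) were run on 10% SDS–PAGE and immunostained with anti-AtoC (1:500) or anti-AtoS (1:1000). BW28878 was the negative control.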

[15] = system: Escherichia coli; assay: Effect on AtoS protein level in Escherichia coli K-12 BW25113 grown to OD600 0.5 to 0.6 at 1 mM by immunoblot method; type: functional, organism-based; how it was run: as §4
[16] = system: Escherichia coli; assay: Effect on HSP60 protein level in Escherichia coli K-12 BW25113 harboring plasmid containing atoC-lacZ at 0.25 to 5 mM by Western blot method; type: functional, organism-based
[17] = system: Nucleic Acid; assay: Activation of atoC promoter in Escherichia coli K-12 BW25113 by beta-galactosidase reporter assay; type: nucleic-acid assay; how it was run: as §3
[18] = system: Nucleic Acid; assay: Effect on atoS promoter activity in Escherichia coli K-12 BW25113 at 1 to 2.5 mM by beta-galactosidase reporter assay; type: nucleic-acid assay; how it was run: as §5
[19] = system: Escherichia coli; assay: Reduction in AtoC protein level in Escherichia coli K-12 BW25113 harboring pUC-Az plasmid at 5 mM by immunoblot method
[20] = system: Nucleic Acid; assay: Activation of atoDAEB promoter activity in Escherichia coli K-12 BW25113 harboring plasmid containing atoA-lacz by beta-galactosidase reporter assay in presence of 2.5 mM acetoacetate

| Structure (SMILES) | Activity [1] | Activity [2] | Activity [3] | Activity [4] | further results |
| --- | --- | --- | --- | --- | --- |
| COc1ccc(C2CNc3c(C)cc(C)c(C)c3O2)cc1 (stereo unspecified) | inactive | Active | Active |  |  |
| Cc1c(C)c2c(c(C)c1Cl)NCCO2 | inactive |  |  | Active | Activity [5]: Active |
| Cc1c(C)c2c(c(C)c1Cl)NCC(c1ccccc1)O2 (stereo unspecified) | inactive | Active | Active |  |  |
| COc1ccc(C2COc3c(C)c(C)cc(C)c3N2)cc1 (stereo unspecified) | inactive | Active |  |  | Activity [5]: Active |
| Cc1c(C)c2c(c(C)c1Br)NCCO2 | inactive | inactive | inactive | Active |  |
| Cc1cc(C)c2c(c1C)OCCN2 | Active |  | Active | Active | Activity [6]: Active; Activity [7]: Active; Activity [8]: Active; Activity [9]: Active; Activity [10]: Active; Activity [11]: inactive; Activity [12]: Dose-dependent effect; Activity [13]: Dose-dependent effect; Activity [14]: Active; Activity [15]: inactive; Activity [16]: inactive; Activity [17]: Dose-dependent effect; Activity [18]: inactive; Activity [19]: Active; Activity [20]: Active |
| COc1ccc(-c2c(C)c(C)c3c(c2C)NCCO3)cc1 |  | inactive | Active |  |  |
